We go through 95 compounds from ChEMBL document CHEMBL4513216, “Probing the Open Global Health Chemical Diversity Library for Multistage-Active Starting Points for Next-Generation Antimalarials” (ACS Infect Dis, 2020).

The series is described as follows: Toxicity liver stage against HepG2, at 10uM. To be noted: human, HepG2-A16-CD81EGFP cells; read-out: INHIBITION
Type of series: cell-based. Details: test concentration 10 uM, cell line HepG2-A16-CD81EGFP. The essentials: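 Uninfected HepG2-A16-CD81EGFP cells, 3 × 10^3 per well, 1536-well, plated on prespotted compound at 10 μM final, parasite-free screening media added to match infected plates; puromycin 10 μM positive, DMSO 0.5% negative; run in parallel with 48 h PbLuc assay at 37 °C, 5% CO2; viability by CellTiter-Glo luminescence, normalized to controls.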
Consider `Cc1ccc(NC(=O)c2ccc(=O)n(CC(=O)Nc3nccs3)n2)cc1`, for which the cytotoxicity at 10 µM came to 0.592%.
As for `CS(=O)(=O)N1CC(=O)N(CCCc2ccccc2)CC(O)C1` (stereo not given), the figure is -7.99%; as for `CCOC(=O)N1[C@@H](c2ccco2)[C@@H](C(=O)NC)C[C@]12CCCCNC2=O`, -4.57%.
As for `COc1ccc(C(=O)N2CC(=O)N(CC3CC3)CC(O)C2)cc1` (stereo not given), the figure is 4.77%.
Regarding `CCOC(=O)N1CCC(OC)c2ccccc2N(CC(=O)NC)C(=O)C1` (stereo not given), the cytotoxicity at 10 µM was determined as 9.12%.
As for `CCOC(=O)COc1nc(CC(C)C)c2c(c1C#N)CCC2`, the figure is -5.72%; as for `Cc1occc(=O)c1OCc1noc(C(=O)NC(C)C)n1`, 4.6%; as for `CC(O)(CCc1ccccc1)CNC(=O)c1cccs1` (stereo not given), -1.44%.
In the case of `Cc1ccnc(OC[C@]23COC[C@H]2CN(C(=O)c2ccnn2C)C3)n1` it was 3.16%; in that of `Nc1no[n+]([O-])c1C(=O)NCc1cccnc1`, 5.93%.
With `CC(C)C(=O)N1CCC([C@@H]2C[C@H](C(F)F)n3ncnc3N2)CC1`, the cytotoxicity at 10 µM stood at 6.21%.
Regarding `CN1CCN(C)c2cc(NC(=O)c3cc[nH]n3)ccc2C1`, the cytotoxicity at 10 µM was -10.9%.
On to `COCCNC(=O)CN1CCN(c2nc3cc(C)ccc3o2)CC1`, for which the cytotoxicity at 10 µM is 5.75%.
As for `CC1CCCCN1C(=O)CCn1cnc2sccc2c1=O` (stereo not given), the figure is 3.63%; as for `Cc1nnc(C(C)N2CCCN(Cc3noc(C4CC4)n3)CC2)o1` (stereo not given), -21.2%; as for `COC(=O)CCN(CC1CCCO1)C(=O)Cc1ccc(OC)c(OC)c1` (stereo not given), 4.08%.
In the case of `N#CCCCOc1cccc(CN2CCCC2c2ccc[nH]2)c1` (stereo not given) it was -14.5%.
In the case of `CC(NC1(CNC(=O)NC2CC2)CCOCC1)c1ccccc1` (stereo not given) it was 10.2%.
For the compound `CCCC(NC(=O)c1ccc(C)cc1C)c1nnn[nH]1` (stereo not given), the cytotoxicity at 10 µM was -3.82%.
In the case of `Cc1n[nH]c(C2CN(CC(=O)NCCc3ccccc3C)CCO2)n1` (stereo not given) it was -3.94%; in that of `Cn1cc(S(=O)(=O)NC(CO)Cc2c[nH]c3ccccc23)cn1` (stereo not given), -7.37%.
On to `CC(c1nc(C2CC2)no1)N(C)Cc1ccc(Cl)cc1` (stereo not given), for which the cytotoxicity at 10 µM amounted to 3.74%.
Turning to `Fc1ccc(Br)c(NCc2nnsc2Cl)c1`, the cytotoxicity at 10 µM turned out to be 14.3%.
As for `OC(CNC1CCOCC1)c1ccc(Cl)c(F)c1` (stereo not given), the figure is -1.12%; as for `CC(C)c1nnc2n1CCN(C(=O)c1cnc(C3CC3)s1)C2`, 4.87%; as for `Nc1ccnn1C1CCN(Cc2ccccc2)C1` (stereo not given), 6.36%.
As to `COCC(NC(=O)c1ccc(O)nc1)c1ccc(C)o1` (stereo not given), the cytotoxicity at 10 µM was 4.96%.
As for `CN(CCOCC1CC1)C(=O)Cn1cccc(C(F)(F)F)c1=O`, the figure is -6.96%; as for `Cc1ccc(C)c(CS(=O)(=O)CC(=O)N(C)Cc2cccc(F)c2)c1`, 4.42%.
As for `CC(C(=O)NC1CC1)S(=O)(=O)Cc1csc(-c2cccs2)n1` (stereo not given), the figure is 9.02%; as for `COc1cc(C)c(CNC(C)c2csc(C3CC3)n2)cc1OC` (stereo not given), -2.21%.
As for `O=C1OCCC1N1CCN(c2ccc(O)cc2)CC1` (stereo not given), the figure is -1.29%; as for `COCCN1C(=O)CC[C@@H]2[C@H]1CCN2S(=O)(=O)c1cccs1`, -87.2%; as for `N#Cc1ccc(C(=O)N2CCc3c(COCC4CC4)cncc3C2)cc1`, -98.8%.
On to `Cc1cccc(CN2CCC3(CC2)COC(COCC2CC2)C3)n1` (stereo not given), for which the cytotoxicity at 10 µM is -108%.
In the case of `Cc1nc(-c2nc(C(=O)NC3CC3)c3ccccn23)cn1C(C)C` it was -103%; in that of `CO[C@@H]1CCN(C(=O)c2cnoc2C)[C@H]1Cc1ccccc1`, -72.3%.
In the case of `CN1CCN(c2ncnc3c2CCN(C(=O)c2cccn2C)CC3)CC1` it was -71%; in that of `COCc1nc(NC(C)c2c(C)n[nH]c2C)c2cnn(C)c2n1` (stereo not given), -13.4%.
In the case of `Cc1cc(C(F)(F)F)nc(CNc2cc(C)nc3cc(C)nn23)n1` it was 9.29%.
For `Cc1cc(C(F)(F)F)nc(CCNc2nc(C)nc3sccc23)n1`, the cytotoxicity at 10 µM is 9.46%.
As for `CC(C)c1nnc2sc(CC3CN(Cc4ccccc4)CCO3)nn12` (stereo not given), the figure is -2.66%.
As for `Cc1ccc(OC2(C(=O)O)CCN(C(=O)c3ccoc3C)CC2)cn1`, the figure is -1.56%.
In the case of `CCCn1cc(C(=O)NC(C)c2c(C)nn(CC)c2C)c(C)n1` (stereo not given) it was 5.31%; in that of `COc1nc2c(cc1C(=O)NCc1nc(CSC)no1)CCC2`, -11.7%.
Turning to `CCc1cn[nH]c1C1CCN(c2cc(C)c3cccc(OC)c3n2)CC1`, the cytotoxicity at 10 µM worked out at 19%.
As for `Cc1n[nH]c(C)c1CCNC(=O)Nc1ccc(S(C)(=O)=O)cc1`, the figure is -5.01%; as for `Cc1ccc(C(C(=O)NCCN2CCC(CO)CC2)N(C)C)cc1` (stereo not given), -10.2%; as for `Cc1c(C(=O)N2CCN(C)[C@@H]3CS(=O)(=O)C[C@@H]32)[nH]c2ccc(F)cc12`, -9.2%.
As for `O=C(c1ccc[nH]1)N1CCc2cc(S(=O)(=O)N3CCOCC3)ccc2C1`, the figure is -3.44%.
In the case of `COc1ccc(CN2CC(=O)N(c3ccc(C)cc3)CC2C)cc1O` (stereo not given) it was 4.84%; in that of `Cc1cnc(C(=O)N2CCNCC2C(=O)NCc2ccncc2)cn1` (stereo not given), 0.89%.
As to `CCNC(=O)C1CN(Cc2c(-c3cc(C)on3)nn(C)c2Cl)CCO1` (stereo not given), the cytotoxicity at 10 µM is -4.37%.
As for `COCCN1CCCC(O)(CN2CCCN(c3ncccn3)CC2)C1=O` (stereo not given), the figure is -3.95%.
In the case of `Cn1ccc2ccc(C(=O)N3CCC[C@H]3C(=O)N3CCOCC3)cc21` it was -0.829%.
As for `CN(C)c1ncnc2c1CCN(S(=O)(=O)c1cccc(Cl)c1Cl)C2`, the figure is 10.4%; as for `CCS(=O)(=O)N1CCCC(c2nccn2Cc2ccccn2)C1` (stereo not given), -10.5%; as for `Cc1sc2nc(CCN)nc(N(C)CCCC3CCCO3)c2c1C` (stereo not given), -6.01%.
`CCc1ncc(C(=O)NCCN(C)S(C)(=O)=O)cn1`: the cytotoxicity at 10 µM turned out to be 4.03%.
Regarding `CCc1c(C)nn(CC(=O)NC(C)c2n[nH]c(C)n2)c1C` (stereo not given), the cytotoxicity at 10 µM is -14.1%.
In the case of `CCCn1ccnc1CNC(=O)C1COc2cc(OC)ccc2C1` (stereo not given) it was 1.61%.
In the case of `Cc1cc(C)c2c(N3CCC(C(=O)N4CCCC4)CC3)ncnc2n1`, the cytotoxicity at 10 µM is -0.218%.
`FC(F)(F)CCc1ccnc(NC2CCOC2)n1` (stereo not given): the cytotoxicity at 10 µM was determined as 16.4%.
As for `O=C1Cc2cc(NC(=O)N3CCCN(Cc4cccs4)CC3)ccc2N1`, the cytotoxicity at 10 µM was found to be 0.929%.
In the case of `CCCc1nc(C(=O)N[C@H]2COC[C@@H]2N2CCN(C)CC2)cs1` it was -23.8%; in that of `CCn1cc(CN(C)S(=O)(=O)c2cnn(CC)c2C)c(C)n1`, 3.13%.
As for `O=C(NCCn1ccnc1)c1ccn(-c2ccc(F)cc2)n1`, the figure is -1.03%; as for `CC(C)c1cc(NC(=O)CNC2CCCN(c3cccnn3)C2)on1` (stereo not given), -1.79%.
In the case of `Cc1nccn1C1CCCN(C(=O)c2cccc(-n3cccc3)c2)C1` (stereo not given) it was -23%; in that of `COc1c(CNCc2ccc(CS(C)(=O)=O)cc2)c(C)nn1C`, -4.47%.
For `O=C(CSCc1ccncc1)NCc1csc(Br)c1`, the cytotoxicity at 10 µM is -6.57%.
Consider `Cc1cnn(CC2CCCN2C(=O)c2nccnc2N)c1` (stereo not given), for which the cytotoxicity at 10 µM is -27.6%.
On to `COc1ccccc1CC1CCCN(CCC(N)=O)C1` (stereo not given), for which the cytotoxicity at 10 µM is -5.06%.
As for `CN(Cc1ncc(-c2ccccc2)o1)C1CCCN(c2cccnn2)C1` (stereo not given), the figure is -29.1%; as for `CCc1c(C(=O)N2CCN(c3ncccn3)CC2)cnn1C(C)(C)C`, -1.91%; as for `CN(CC(=O)N1CCC(Oc2ccccc2)CC1)c1cnccn1`, 2.12%.
As for `Cc1ncc2c(n1)CN(Cc1nnc(Cc3ccccc3)o1)CC2`, the figure is 1.13%; as for `c1sc(C2CCCC2)nc1CN1CCn2c(nnc2C2CC2)C1`, -1.62%.
In the case of `Cc1ccc(NC2CCN(C(=O)CC3CCCO3)CC2)nn1` (stereo not given) it was -10.5%; in that of `Cc1ccccc1CC(=O)N(C)C1CCN(c2ccccn2)CC1`, -2.74%.
For `CCCc1noc(CN2CCCC2c2c(C)nn(C)c2OC)n1` (stereo not given), the cytotoxicity at 10 µM came out at 9.94%.
In the case of `Cc1cnn(C2CCCN(C(=O)c3cccc(Cn4ccnc4)c3)C2)c1` (stereo not given) it was -1.03%; in that of `CCc1nccn1C1CCCN(C(=O)c2cc3nc(C)ccc3o2)C1` (stereo not given), -15.5%.
As for `CC(C)c1nnc2n1CCN(C(=O)c1ccc(-n3cnnc3)cc1)C2`, the figure is -11.5%; as for `O[C@@H]1CN(Cc2cccc(F)c2)CC[C@H]1NCc1ccccn1`, -1.6%.
In the case of `CCCC(=O)N(CCCN1CCOCC1)c1nc2c(C)ccc(Cl)c2s1` it was -10.2%; in that of `c1cnc(NC2COC3(CCN(Cc4nccs4)CC3)C2)cn1` (stereo not given), -79.9%; in that of `CC1c2ncc(Cn3cccn3)n2CCN1S(C)(=O)=O` (stereo not given), -99.2%.
In the case of `O=C(CC1CC1)N1CCn2cc(Cn3cccn3)nc2C1`, the cytotoxicity at 10 µM is -78.5%.
In the case of `CN(C)C[C@H]1OC[C@@H]2CCN(S(=O)(=O)c3ccc(F)cc3)C[C@@H]21` it was -85.7%; in that of `O=C(NC1CC1)N1CCC2(CC1)CC(N1CCOCC1)c1ccccc12` (stereo not given), -109%.
As for `O=C(NCC1COCc2c(-c3cccnc3)nnn2C1)c1cccs1` (stereo not given), the cytotoxicity at 10 µM is 2.93%.
For the compound `c1cnc(N2CCO[C@H]3CN(Cc4ccsc4)C[C@H]32)nc1`, the cytotoxicity at 10 µM was -82%.
In the case of `CN(C)CC1[C@H]2CN(C(=O)c3cc(=O)[nH]c4ccc(F)cc34)C[C@@H]12` (stereo not given in full) it was -6.68%; in that of `COC1[C@@H]2CC[C@H]1CN(c1nc(C)nc3ccsc13)C2` (stereo not given in full), 18%.
